From PubChem BioAssay come the findings set out here.

Assay [1] in a line: inhibitors of TNFa-induced NFkB p65 translocation, primary screen, imaging, HUVEC, MLSMR starter and 10KST1 sets (AID 438;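 active = inhibition above 20% together with a positive visual image hit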;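 note: compound added about 3h40 before a 20 min TNFalpha stimulation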;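 for inhibition: signal is the nuclear over cytoplasmic p65 intensity ratio per well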). As to conditions: HUVEC TNFa-induced p65 nuclear translocation; cell count: measured here: nuclei count (cytotoxicity indicator), at 2.08 µM; inhibition: at 2 µM, stronger effect = higher value, 0% TNFa-plus-vehicle, 100% no-TNFa wells.
Assay [2] in a line: endothelial E-selectin expression blockers – imaging, HUVEC, immunofluorescence, MLSMR starter and 10KST1 sets, primary screen (AID 487;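 active = visually confirmed hit in the image check and inhibition above 20%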;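 for inhibition: signal is fraction of cell area covered by stained E-selectin grains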;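 for nuclei count: 100% = median nuclei count of all wells on the same plate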). To be noted: HUVEC TNFalpha-induced E-selectin immunofluorescence imaging, at 2 µM; inhibition: stronger effect = higher value; nuclei count: measured here: cell number, toxicity.
Assay [3] can be described thus: Primary imaging screen for DUSP6 inhibitors that restore phospho-Erk in transfected HeLa cells, chemical complementation (AID 609;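 active = compounds giving at least 50% inhibition in the cell-based MKP-3 phosphatase rescue imaging test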;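 for inhibition: phospho-Erk level distribution per well compared with pooled transfected vehicle control wells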). As to conditions: HeLa MKP-3 transfected, phospho-Erk imaging KS statistic, at 10 µM, cells stimulated with TPA for 15 min.
Assay [4] addresses Dual specificity protein phosphatase 6 (Homo sapiens) (UniProt Q16828). The assay is described as above. As to conditions: HeLa MKP-3 transfected, phospho-Erk imaging KS statistic; at 10 µM; stronger effect = higher value; cells stimulated with TPA for 15 min.
The target in assay [5] is Voltage-gated potassium channel subunit beta-2 (Rattus norvegicus) (UniProt P62483). Description: inhibitors of rat Kvbeta2 reductase activity – biochemical, NADPH fluorescence, primary screen (AID 622;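 active = fluorescence slope higher than the sample average by over 3 SD, cut at about -0.22 in these data, passing the limit was not always enough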;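 note: slope of raw intensity against log time taken from 70 to 1610 s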). As to conditions: recombinant KvBeta, 4-cyanobenzaldehyde reduction, at 10 µM, stronger effect = higher value.
Chain of Voltage-gated potassium channel subunit beta-2 (Rattus norvegicus) (P62483 whole entry, looked up): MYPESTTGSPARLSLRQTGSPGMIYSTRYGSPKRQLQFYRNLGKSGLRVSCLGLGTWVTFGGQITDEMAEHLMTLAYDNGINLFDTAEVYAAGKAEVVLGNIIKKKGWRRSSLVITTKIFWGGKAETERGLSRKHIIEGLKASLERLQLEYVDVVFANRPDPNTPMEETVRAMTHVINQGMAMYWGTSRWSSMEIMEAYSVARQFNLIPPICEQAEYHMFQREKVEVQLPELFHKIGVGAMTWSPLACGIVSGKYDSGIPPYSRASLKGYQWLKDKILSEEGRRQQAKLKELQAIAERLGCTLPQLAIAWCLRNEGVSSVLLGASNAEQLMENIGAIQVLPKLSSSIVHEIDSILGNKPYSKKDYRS
For assay [6] the target is unchanged. Kind of assay: enhancers of rat Kvbeta2 NADPH turnover – biochemical, NADPH fluorescence, primary screen (AID 623;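 active = NADPH fluorescence slope more negative than the mean of all samples by about 3 SD, 99.7% confidence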;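 note: fluorescence intensity change per second fitted from 20 to 320 s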). To be noted: Recombinant KvBeta, NADPH fluorescence decrease slope, 10 min; at 10 µM; stronger effect = lower value.
Assay [7] addresses Alpha-2C adrenergic receptor (Homo sapiens) (UniProt P18825). Description: compounds altering alpha2C-coupled GIRK flux – cell-based, HEK293 alpha2C/GIRK1/2, thallium flux, primary screen (AID 624;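 active = fluorescence slope after compound addition differing from the mean of all screened samples at 99.7% confidence, in either direction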;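 note: slope of fluorescence ratio to pre-addition baseline per second over 15 to 24 s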). To be noted: thallium flux BTC fluorescence, at 10 µM, actives lie on both sides.
The nature of assay [8]: inhibitors of larval lipid processing in zebrafish, primary screen, whole organism, PED6 fluorescence, gall bladder and intestine (AID 686;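 active = a full or partial loss of lipid-probe fluorescence in the fish gall bladder, intestine or both, judged by eye; inactive = no fluorescence loss, or compound toxic to the fish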;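 note: signal comes from phospholipase A2 cleavage of quenched PED6 carried via bile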). To be noted: Zebrafish larvae PED6 lipid processing, fluorescence scoring; screened at 20 µM (by protocol). Summed up: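 Doses: 20 µM single dose. Test system: live zebrafish larvae aged 5-7 days, whole organism. Quantity: five larvae per well. Measured by: By-eye fluorescence microscopy. Reagent: ingested quenched lipid PED6 at 100 nM. Read-out: visual per-well fluorescence inhibition score. Times: overnight exposure of larvae to compound plus PED6.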

A short description of assay [9]: loss of swimming-algae plug formation – whole organism, Chlamydomonas reinhardtii, WT vs cilia-less mutant, absorbance, 96-well, primary screen (AID 463189).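 Note: 0% = wild type cc124 cells in DMSO and 100% = ciliumless bld1 mutant cells.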 To be noted: Chlamydomonas reinhardtii gravitaxis, OD600 absorbance, 2 days; at 10 µM; stronger effect = higher value.
Where [10] appears, read: measured here: cell density z-score.
[11] abbreviates: measured here: nuclear c-Myc green intensity z-score.
Where [12] appears, read: measured here: nuclear pErk red intensity z-score, stronger effect = higher value.

The source made the active and inactive calls.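 Rule for the calls, unless noted: active = inhibition at or above 50% relative to wild type and mutant plate controls; inactive = inhibition below 50%.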

Chain of Dual specificity protein phosphatase 6 (Homo sapiens) (Q16828 whole entry, looked up): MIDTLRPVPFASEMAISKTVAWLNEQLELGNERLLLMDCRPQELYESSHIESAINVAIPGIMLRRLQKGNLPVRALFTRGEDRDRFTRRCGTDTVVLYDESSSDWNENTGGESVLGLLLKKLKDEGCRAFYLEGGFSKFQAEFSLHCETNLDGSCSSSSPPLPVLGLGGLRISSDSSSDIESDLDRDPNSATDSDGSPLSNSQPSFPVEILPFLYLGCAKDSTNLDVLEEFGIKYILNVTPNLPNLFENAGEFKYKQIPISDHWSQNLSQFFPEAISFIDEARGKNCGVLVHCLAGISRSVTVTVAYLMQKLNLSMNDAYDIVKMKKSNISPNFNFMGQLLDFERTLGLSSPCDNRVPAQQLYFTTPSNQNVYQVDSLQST
Chain of Alpha-2C adrenergic receptor (Homo sapiens) (P18825 whole entry, looked up): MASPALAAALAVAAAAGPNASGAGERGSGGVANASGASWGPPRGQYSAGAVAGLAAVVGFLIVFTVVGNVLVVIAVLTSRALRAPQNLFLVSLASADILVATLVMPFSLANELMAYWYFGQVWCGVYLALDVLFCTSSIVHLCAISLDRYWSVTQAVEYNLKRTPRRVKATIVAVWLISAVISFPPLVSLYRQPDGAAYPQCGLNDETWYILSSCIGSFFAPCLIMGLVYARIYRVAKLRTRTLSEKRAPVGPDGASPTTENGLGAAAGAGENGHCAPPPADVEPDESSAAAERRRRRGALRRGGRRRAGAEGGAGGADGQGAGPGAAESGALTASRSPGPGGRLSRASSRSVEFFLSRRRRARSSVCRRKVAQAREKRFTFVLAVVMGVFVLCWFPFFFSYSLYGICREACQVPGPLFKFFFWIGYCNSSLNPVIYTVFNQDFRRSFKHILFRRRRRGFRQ

As for `COc1ccc(OC)c(NC(=O)CSC2=C(C#N)C(c3ccco3)C3=C(CCCC3=O)N2)c1` (centres undefined), the cell count in assay [1] worked out at 356. In addition, the inhibition in [1] is -6.8% (inactive); in assay [2] it was -37.1% (inactive); in assay [4] it was -6.59% (inactive); in assay [9], 20.2% (inactive). Besides, the nuclei count in assay [2] was 141%. Also, the z-score in [3] (setting [10]) is -0.66; in assay [3] (setting [11]), -0.0626; in assay [3] (setting [12]), 0.62. In assay [5], the fluorescence slope is -0.404 (inactive). For the same molecule, the NADPH fluorescence slope in assay [6] is -0.000112 (inactive). Besides, the slope in [7] was 0.00599 (inactive). Also, the result in assay [8] was inactive.

For the molecule `COc1ccc(-c2nn3c(-c4ccccn4)nnc3s2)cc1OC`, the cell count in assay [1] was determined as 638. For the same molecule, the inhibition was -8.9% (inactive) in assay [1], 36.9% (inactive) in assay [2], -2.47% (inactive) in [4] and 22% (inactive) in [9]. For the same molecule, the nuclei count in assay [2] was found to be 169%. The z-score in assay [3] (setting [10]) was 0.845; in assay [3] (setting [11]) it was -0.297; in assay [3] (setting [12]), -0.421. For the same molecule, the fluorescence slope in [5] was -0.407 (inactive). For the same molecule, the NADPH fluorescence slope in assay [6] was -0.000141 (inactive). In assay [7], the slope was 0.00665 (inactive). The molecule was called inactive in assay [8].

`CN1C(=O)N(c2ccccc2)C(Nc2nncs2)C1(C)C` (centres undefined): in assay [1], the cell count amounted to 438. Besides, the inhibition in assay [1] was 3.5% (inactive); in assay [2], -58.9% (inactive); in assay [4], -2.29% (inactive); in assay [9], 1.2% (inactive). In assay [2], the nuclei count is 167%. Besides, the z-score in assay [3] (setting [10]) is -0.342; in assay [3] (setting [11]), 0.524; in assay [3] (setting [12]), 0.181. Also, the fluorescence slope in assay [5] was -0.341 (inactive). Further, the NADPH fluorescence slope in [6] was -2.5e-05 (inactive). In addition, the slope in assay [7] is 0.00481 (inactive). In addition, in [8], the molecule was called inactive.

On to `C/C=C/c1ccccc1OCc1ccc(C(=O)O)o1`, for which, in assay [1], the cell count amounted to 540. The inhibition in [1] was -2.1% (inactive); in [2] it was 9.9% (inactive); in [4], 0.671% (inactive); in assay [9] it was -4.22% (inactive). Further, the nuclei count in [2] turned out to be 98.3%. Further, the z-score in [3] (setting [10]) is -2.68; in assay [3] (setting [11]) it was 0.479; in assay [3] (setting [12]) it was 0.66. Besides, the fluorescence slope in [5] was -0.571 (inactive). Also, the NADPH fluorescence slope in assay [6] is -6.2e-05 (inactive). Besides, in assay [7], the slope is 0.00529 (inactive). The outcome in [8] was inactive.

Take `Cc1nnc(SCCC#N)n(CCC#N)c1=O`: the cell count in assay [1] amounted to 585. Moreover, the inhibition in [1] was -13.5% (inactive); in assay [2], 24.6% (inactive); in assay [4] it was 1.12% (inactive); in [9], 7.85% (inactive). Besides, in assay [2], the nuclei count came to 164%. Also, the z-score in [3] (setting [10]) was -0.25; in [3] (setting [11]), 0.45; in assay [3] (setting [12]), 2.53. For the same molecule, the fluorescence slope in assay [5] is -0.396 (inactive). In addition, the NADPH fluorescence slope in assay [6] is -3e-05 (inactive). The slope in assay [7] was 0.00584 (inactive). Also, the result in assay [8] was inactive.

With `CCCCn1c(-c2ccc(Cl)cc2)nc2c(=O)n(C)c(=O)[nH]c21`, in [1], the cell count was found to be 453. Moreover, the inhibition is -18.9% (inactive) in assay [1], -400% (inactive) in assay [2], 11% (inactive) in assay [4] and -2.64% (inactive) in assay [9]. The molecule also gave a nuclei count in assay [2] of 197%. Moreover, the z-score is 0.0253 in assay [3] (setting [10]), -0.817 in assay [3] (setting [11]) and 1.4 in assay [3] (setting [12]). Besides, the fluorescence slope in assay [5] was -0.398 (inactive). Moreover, in assay [6], the NADPH fluorescence slope is -5.4e-06 (inactive). In addition, the slope in assay [7] was 0.00511 (inactive). In assay [8], the result was inactive.

On to `COc1ccc(OC)c(C2/C(=C(/O)c3cnn(-c4ccccc4)c3C)C(=O)C(=O)N2CCN(C)C)c1` (centres undefined), for which the cell count in assay [1] came to 452. For the same molecule, the inhibition in [1] was 1.9% (inactive); in assay [2] it was 8.9% (inactive); in [4], -1.75% (inactive); in assay [9], 12% (inactive). The nuclei count in assay [2] is 86.9%. The z-score was -1.51 in assay [3] (setting [10]), 0.604 in assay [3] (setting [11]) and -0.829 in [3] (setting [12]). The fluorescence slope in assay [5] was -0.47 (inactive). For the same molecule, the NADPH fluorescence slope in [6] is -9.5e-06 (inactive). Also, the slope in [7] was 0.00657 (inactive). In addition, the molecule was classed as inactive in assay [8].

Turning to `C=C1c2cc(OC)ccc2NC(=O)N1CC`, the cell count in assay [1] worked out at 611. Moreover, the inhibition is 0.3% (inactive) in assay [1], -36.5% (inactive) in assay [2], -4.7% (inactive) in assay [4] and 5.59% (inactive) in assay [9]. In [2], this molecule had a nuclei count of 127%. For the same molecule, the z-score was 0.269 in assay [3] (setting [10]), 0.973 in assay [3] (setting [11]) and -0.0863 in [3] (setting [12]). The fluorescence slope in [5] was -0.452 (inactive). In addition, the NADPH fluorescence slope in [6] is -0.0002 (inactive). Also, in [7], the slope is 0.00447 (inactive). Further, in assay [8], the molecule was classed as inactive.

As for `COc1cc(C2C(C#N)=C(N)Oc3cc(C)n(Cc4ccccn4)c(=O)c32)cc2c1OCO2` (centres undefined), the cell count in assay [1] amounted to 433. Moreover, the inhibition in [1] is 6.2% (inactive); in assay [2] it was -56.2% (inactive); in [4], 11.4% (inactive); in assay [9], -11.1% (inactive). Besides, the nuclei count in [2] was determined as 88.8%. The values for the z-score in assay [3] (setting [10]), in assay [3] (setting [11]) and in assay [3] (setting [12]) were -2.67, -0.393 and 1.97, respectively. Moreover, in [5], the fluorescence slope was -0.442 (inactive). In addition, the NADPH fluorescence slope in [6] is -1.2e-05 (inactive). For the same molecule, the slope in assay [7] was 0.00753 (inactive). In addition, the result in [8] was inactive.

For the molecule `Nc1c(C(=O)NCC2CCCO2)c2nc3ccccc3nc2n1/N=C/c1ccncc1` (centres undefined), the cell count in [1] came out at 470. The inhibition in assay [1] is -2.9% (inactive); in assay [2], -109% (inactive); in [4] it was 22.8% (inactive); in assay [9], -25.5% (inactive). In [2], the nuclei count was 110%. In addition, the z-score in assay [3] (setting [10]) was 1.93; in assay [3] (setting [11]) it was -0.485; in assay [3] (setting [12]), 0.517. Also, the fluorescence slope in assay [5] is -0.507 (inactive). The NADPH fluorescence slope in [6] is -3.7e-05 (inactive). In [7], the slope is 0.00723 (inactive). In addition, the molecule was called inactive in assay [8].

Consider `CC1(C)CC(N(Cc2ccco2)C(=O)Cc2ccccc2)CCO1` (centres undefined), for which the cell count in assay [1] was determined as 535. Moreover, the inhibition in assay [1] is 12.5% (inactive); in assay [2], -104% (inactive); in [4] it was 3.5% (inactive); in assay [9], 6.62% (inactive). This molecule also returned a nuclei count in assay [2] of 145%. In addition, the z-score is -0.358 in [3] (setting [10]), 2.8 in assay [3] (setting [11]) and -0.796 in [3] (setting [12]). Moreover, the fluorescence slope in [5] is -0.485 (inactive). Besides, in [6], the NADPH fluorescence slope was -3.2e-05 (inactive). Besides, the slope in assay [7] was 0.00539 (inactive). Also, in assay [8], the molecule was called inactive.

For the molecule `COc1ccc(NC(=O)C2CSC3c4ccccc4C(=O)N23)cc1` (centres undefined), in [1], the cell count was found to be 376. Besides, the inhibition in [1] was 0.6% (inactive); in assay [2], -32.1% (inactive); in [4] it was -1.12% (inactive); in assay [9], 127% (active). In addition, the nuclei count in [2] was determined as 112%. For the same molecule, the z-score was -0.228 in assay [3] (setting [10]), 0.485 in assay [3] (setting [11]) and -1.59 in assay [3] (setting [12]). In assay [5], the fluorescence slope is -0.355 (inactive). Besides, the NADPH fluorescence slope in assay [6] was 2.4e-05 (inactive). The slope in assay [7] was 0.00604 (inactive). In addition, in [8], the result was inactive.

Consider `COc1cc(-c2nn3c(C4CCCCC4)nnc3s2)cc(OC)c1OC`, for which the cell count in assay [1] was determined as 535. The inhibition in assay [1] was -28.6% (inactive); in [2], -115% (inactive); in [4], -7.86% (inactive); in [9], 12.1% (inactive). The molecule also gave a nuclei count in [2] of 167%. In addition, the figures for the z-score in assay [3] (setting [10]), in assay [3] (setting [11]) and in assay [3] (setting [12]) were -1.15, 0.143 and 1.4, respectively. Also, in assay [5], the fluorescence slope was -0.479 (inactive). Moreover, the NADPH fluorescence slope in assay [6] is -0.000183 (inactive). The slope in [7] was 0.00564 (inactive). Also, in [8], the molecule was classed as inactive.

One may read the inhibition as the relative decrease from the control value, in per cent.
